Assays:
[1] = system: Mus musculus; experiment: Tested for in vivo weight change against murine P388Pt-resistant leukemia at the dose of 2.3 mg/kg per injection; format: functional, organism-based
Method in brief: (§1)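 Leukemia life-span assays used CD2F1 (Balb/c × DBA/2F1) mice weighing 18–22 g. Cells were inoculated IP on day 0, and compounds in 0.9% saline were given IP, dosed by average cage weight. Weight change is the difference in mean group weight between the last and first treatment days.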

[2] = system: Mus musculus; experiment: Tested for net cell kill tumor burden reduction during therapy at the dose 4.0 mg/kg in B16 melanoma; format: functional, organism-based; design: dose 4 mg/kg
Method in brief: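 Solid tumor growth delay assay; B16 melanoma and M5076 sarcoma were run in B6C3F1 (C57BL/6 × C3HF1) mice of 18–22 g. Tumor fragments were implanted SC on day 0, then drug in 0.9% saline was given IP on days 1, 5, 9 or days 3, 7, 11, mg/kg per injection. T − C is the difference in days for treated and control tumors to reach 750 mg. Net log cell kill is tumor burden reduction during therapy. Cured mice were excluded.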

[3] = system: L1210; experiment: Tested for in vitro growth inhibition against murine leukemia cell L1210DDP5; format: functional, cell-based; conditions: Mus musculus
[4] = system: Mus musculus; experiment: Tested for in vivo weight change against murine P388 leukemia at the dose of 2.3 mg/kg per injection in experiment 2; format: functional, organism-based; method in brief: as §1
[5] = system: L1210; experiment: Tested for median life span against solid tumor L1210 leukemia at 3.0 mg/kg per injection in experiment 1; format: functional, organism-based; conditions: Mus musculus
Method in brief: (§2)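 CD2F1 mice weighing 18–22 g were inoculated IP with leukemia cells on day 0. Compounds in 0.9% saline were given IP in three injections, dosed by average cage weight, over a dose range from toxic to ineffective. Median life span was recorded, with cause of death assessed at necropsy and 60-day survivors counted as cured.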

[6] = system: P388; experiment: Tested for in vitro growth inhibition against murine leukemia cell P388S; format: functional, cell-based; conditions: Mus musculus
[7] = system: L1210; experiment: Tested for in vitro growth inhibition against murine leukemia cell L1210PtR4; format: functional, cell-based; conditions: Mus musculus
[8] = system: Mus musculus; experiment: Tested for in vivo weight change against murine B16 melanoma at the dose of 4.0 mg/kg per injection; format: functional, organism-based
Method in brief: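 B6C3F1 (C57BL/6 × C3HF1) mice weighing 18–22 g received trocar tumor fragments SC on day 0. Compounds in 0.9% saline were given IP on a three-injection schedule, dosed by average cage weight. Weight change is the maximum treatment-related weight loss during the growth-delay assay.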

[9] = system: L1210; experiment: Tested for in vitro growth inhibition against murine leukemia cell L1210DACH; format: functional, cell-based; conditions: Mus musculus
[10] = system: P388; experiment: Tested for in vitro growth inhibition against murine leukemia cell P388Pt4; format: functional, cell-based; conditions: Mus musculus
[11] = system: Mus musculus; experiment: Tested for in vivo weight change against murine P388Pt-resistant leukemia at the dose of 3.7 mg/kg per injection; format: functional, organism-based; method in brief: as §1
[12] = system: Mus musculus; experiment: Tested for the ratio of number of survivors / total number after 60 days at the dose of 2.3 mg/kg per injection against murine P388 Pt-resistant leukemia; format: functional, organism-based
Method in brief: (§3)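 CD2F1 (Balb/c × DBA/2F1) mice, 18–22 g, randomized and inoculated IP with counted leukemia cells on day 0, then re-randomized. Three IP treatments, dissolved in 0.9% saline and dosed on average cage weight, with dose in mg/kg per injection across a full toxic-to-ineffective range. Median life span and %T/C were recorded. Survivors at 60 days were counted as cured and excluded from %T/C.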

[13] = system: Mus musculus; experiment: Tested for in vivo weight change against murine colon carcinoma at the dose of 2.5 mg/kg per injection; format: functional, organism-based
[14] = system: L1210; experiment: Tested for in vivo weight change against murine L1210 Pt-resistant leukemia at the dose of 1.5 mg/kg per injection in experiment 1; format: functional, organism-based; conditions: Mus musculus; method in brief: as §1
[15] = system: L1210; experiment: Tested for the ratio of treated and control against solid tumor murine L1210 leukemia 1.5 mg/kg per injection in experiment 1; T/C; format: functional, organism-based; conditions: Mus musculus
Method in brief: (§4)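 Murine leukemia life span assay in CD2F1 (Balb/c × DBA/2F1) mice, 18–22 g, randomized, with IP tumor cell inoculation on day 0. Depending on the model, the inoculum was 1 × 10^4 cells with IP dosing on days 3, 7 and 11, or 1 × 10^6 cells with IP dosing on days 1, 5 and 9. Drug was given in 0.9% saline, mg/kg per injection, by average cage weight. Read-outs were median day of death and %T/C. Mice alive 60 days after treatment counted as cured and were excluded.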

[16] = system: L1210; experiment: Tested for median life span against solid tumor L1210 Pt-resistant leukemia at 1.6 mg/kg per injection in experiment 2; format: functional, organism-based; conditions: Mus musculus; method in brief: as §2
[17] = system: Mus musculus; experiment: Tested for median life span against solid tumor P388 Pt-resistant leukemia at 3.7 mg/kg per injection; format: functional, organism-based; method in brief: as §4
[18] = system: L1210; experiment: Tested for the ratio of treated and control against solid tumor murine L1210 Pt-resistant leukemia 1.5 mg/kg per injection in experiment 1; T/C; format: functional, organism-based; conditions: Mus musculus; method in brief: as §4
[19] = system: L1210; experiment: Tested for in vitro growth inhibition against murine leukemia cell L1210S; format: functional, cell-based; conditions: Mus musculus
[20] = system: L1210; experiment: Tested for the ratio of number of survivors / total number after 60 days at the dose of 1.6 mg/kg per injection against murine leukemia L1210 experiment 2; format: functional, organism-based; conditions: Mus musculus; method in brief: as §3
[21] = system: L1210; experiment: Tested for median life span against solid tumor L1210 Pt-resistant leukemia at 3.0 mg/kg per injection in experiment 1; format: functional, organism-based; conditions: Mus musculus; method in brief: as §2
[22] = system: L1210; experiment: Tested for median life span against solid tumor L1210 leukemia at 1.5 mg/kg per injection in experiment 1; format: functional, organism-based; conditions: Mus musculus; method in brief: as §2
[23] = system: L1210; experiment: Tested for in vivo weight change against murine L1210 leukemia at the dose of 2.5 mg/kg per injection in experiment 2; format: functional, organism-based; conditions: Mus musculus; method in brief: as §1
[24] = system: Mus musculus; experiment: Tested for the ratio of treated and control against solid tumor murine P388 Pt-resistant leukemia 10 mg/kg per injection; T/C; format: functional, organism-based; method in brief: as §4
[25] = system: L1210; experiment: Tested for in vivo weight change against murine L1210 Pt-resistant leukemia at the dose of 6.0 mg/kg per injection; format: functional, organism-based; conditions: Mus musculus; method in brief: as §1
[26] = system: L1210; experiment: Tested for in vivo weight change against murine L1210 leukemia at the dose of 6.0 mg/kg per injection in experiment 1; format: functional, organism-based; conditions: Mus musculus; method in brief: as §1
[27] = system: L1210; experiment: Tested for the ratio of number of survivors / total number after 60 days at the dose of 6.0 mg/kg per injection against murine leukemia L1210 experiment 1; format: functional, organism-based; conditions: Mus musculus; method in brief: as §3
[28] = system: Mus musculus; experiment: Tested for the ratio of number of survivors / total number after 60 days at the dose of 10 mg/kg per injection against murine P388 Pt-resistant leukemia; format: functional, organism-based; method in brief: as §3
[29] = system: L1210; experiment: Tested for the ratio of number of survivors / total number after 60 days at the dose of 10 mg/kg per injection against murine leukemia L1210 experiment 2; format: functional, organism-based; conditions: Mus musculus; method in brief: as §3
[30] = system: L1210; experiment: Tested for the ratio of treated and control against solid tumor murine L1210 Pt-resistant leukemia 4.0 mg/kg per injection in experiment 1; T/C; format: functional, organism-based; conditions: Mus musculus; method in brief: as §4
[31] = system: Mus musculus; experiment: Tested for the ratio of treated and control against solid tumor murine P388 leukemia 10 mg/kg per injection; T/C; format: functional, organism-based; method in brief: as §4
[32] = system: Mus musculus; experiment: Tested for in vivo weight change against murine P388 Pt-resistant leukemia at the dose of 10 mg/kg per injection; format: functional, organism-based; method in brief: as §1
[33] = system: L1210; experiment: Tested for the ratio of number of survivors / total number after 60 days at the dose of 4.0 mg/kg per injection against murine L1210 Pt-resistant leukemia in experiment 1; format: functional, organism-based; conditions: Mus musculus; method in brief: as §3
[34] = system: L1210; experiment: Tested for median life span against solid tumor L1210 leukemia at 6.0 mg/kg per injection in experiment 1; format: functional, organism-based; conditions: Mus musculus; method in brief: as §2
[35] = system: L1210; experiment: Tested for the ratio of treated and control against solid tumor murine L1210 Pt-resistant leukemia 10 mg/kg per injection in experiment 2; T/C; format: functional, organism-based; conditions: Mus musculus; method in brief: as §4
[36] = system: L1210; experiment: Tested for the ratio of number of survivors / total number after 60 days at the dose of 10 mg/kg per injection against murine L1210 Pt-resistant leukemia in experiment 2; format: functional, organism-based; conditions: Mus musculus; method in brief: as §3

For [Pt(cis-1,4-dach)CL2], the Weight change [1] was -0.1 g, the Log net cell kill [2] was -0.5 and the ID50 [3] was 0.663 µg/mL. For the same substance, the Weight change [4] was -2.2 g, the MLS [5] was 21.5 days and the ID50 [6] was 0.047 µg/mL. The ID50 [7] was 1.21 µg/mL, the Weight change [8] was -2.6 g and the ID50 [9] was 1.08 µg/mL. It also gave an ID50 [10] of 1.43 µg/mL, a Weight change [11] of -5.2 g and a 60-day survivors [12] of 0. It also gave a Weight change [13] of -4.2 g, a Weight change [14] of 1.9 g and a Ratio [15] of 217%. It also gave an MLS [16] of 15 days, an MLS [17] of 25.8 days and a Ratio [18] of 154%. The ID50 [19] was 0.248 µg/mL, the 60-day survivors [20] was 0 and the MLS [21] was 17 days. The MLS [22] was 23 days and the Weight change [23] was -1.9 g.

In the case of CISPLATIN, the T/C [24] is reported as 123%, the ID50 [3] is reported as 4.11 µg/mL and the Weight change [25] is reported as -3.7 g. For the same substance, the ID50 [6] was 0.128 µg/mL, the ID50 [7] was 7.84 µg/mL and the Weight change [26] was -1.9 g. It also gave a Survivors [27] of 1, a Survivors [28] of 0 and an ID50 [9] of 0.52 µg/mL. The ID50 [10] was 10 µg/mL, the Survivors [29] was 1 and the Ratio [30] was 109%. It also gave a T/C [31] of 86%, an ID50 [19] of 0.375 µg/mL and a Weight change [32] of -5.9 g. It also gave a Survivors [33] of 0, an MLS [34] of 18.5 days and a Ratio [35] of 120%. The Survivors [36] was 0.

Reference: ChEMBL document CHEMBL1127616, “Synthesis, structural characterization, and antitumor properties of a novel class of large-ring platinum(II) chelate complexes incorporating the cis-1,4-diaminocyclohexane ligand in a unique locked boat conformation” (J Med Chem, 1994)
